# Experimental data taken from paper PMC8178204 (Cancer research, 2021).
# Assays:
# [1] = test system: LC3, p62, LAMP2; assay: Immunoblot time course of autophagy-degraded proteins in SW480 cells; format: cell-based, human; details: for p62 accumulation, p38MAPK inhibitor alone: SW480, 1 or 3 days
# [2] = test system: SW480 colon adenocarcinoma xenografts; assay: SW480 xenograft in nude mice; details: for reduction of tumor growth: 20 mg/kg WX8 and/or 12.5 mg/kg SB202190, day 22; for Ki-67 positive tumor cells: tumor sections
# [3] = test system: SW480 cells; assay: Cell survival, dead cells and proliferation of SW480 cells; format: cell-based, human; details: SW480, 0.125 μM WX8 and/or 5 μM SB202190
# [4] = test system: HCT116 and A375 (sensitive), WI38 and Hs27 (resistant) cell lines; assay: Cell survival, sensitive versus resistant cell lines; format: cell-based, human
# [5] = test system: LC3, p62; format: cell-based, human; details: 0.5 μM WX8, all four cell lines
# [6] = test system: MCF10A cells; assay: Cell survival of MCF10A cells after p38MAPK siRNA depletion; format: cell-based, human; details: 0.5 μM WX8, 3 days
# [7] = test system: 8 normal fibroblast cell lines; assay: Cell survival after 3 days, viable cell count with FACS; format: cell-based, human; details: read-out: median IC50 (concentration that cause 50% reduction in cell survival), 3 days of treatment
# [8] = test system: 12 cancer lines; assay: as above; format: cell-based, human; details: read-out: median IC50 (concentration that cause 50% reduction in cell survival), 3 days of treatment
# [9] = test system: Cathepsin D; assay: Cathepsin D maturation in SW480 cells; format: cell-based, human; details: SW480, 0.125 μM WX8 with or without 5 μM SB202190
# Procedure, shortened: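 SW480 cells were cultured for the indicated times with 0.125 μM WX8, 5 μM SB202190, or both, each diluted 1:1,000 from DMSO stocks, with DMSO as vehicle. Cells were trypsinized and pooled with unattached cells, then lysed in SDS sample buffer. Precursor and mature Cathepsin D were immunoblotted (nitrocellulose, peroxidase secondary, chemiluminescence) and quantified by densitometry of low-exposure images.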
# [10] = SW480, 0.125 μM WX8 and/or 5 μM SB202190
# [11] = 20 mg/kg WX8 and/or 12.5 mg/kg SB202190
smiles,measurement,setting,value
Oc1ccc(-c2nc(-c3ccncc3)c(-c3ccc(F)cc3)[nH]2)cc1 [SB202190],LAMP2 level increase,[1]; [10],about 3 fold
same,p62 level increase,[1]; [10],about 3 fold
same,total LC3 protein accumulation above initial levels,[1]; [10],2 fold
same,"p62 accumulation, p38MAPK inhibitor alone",[1],caused accumulation of p62
same,"adverse effects (mouse behavior, body weight)","[2]; daily intraperitoneal, 20 mg/kg WX8 and/or 12.5 mg/kg SB202190",No adverse effects were apparent
same,reduction of tumor growth,[2]; daily intraperitoneal,28%
same,Ki-67 positive tumor cells,[2]; [11],about 75%
same,effect on proliferation (cell divisions per day) over time,[3],reduced proliferation for up to two days
CC(C)(C)Cn1c(N)nc2ccc(-c3[nH]c(C(C)(C)C)nc3-c3ccc(F)cc3)nc21 [LY2228820],"p62 accumulation, p38MAPK inhibitor alone",[1],caused accumulation of p62
C(=N\Nc1nc(Nc2ccccc2)nc(N2CCOCC2)n1)/c1c[nH]c2ccccc12 [WX8],difference in sensitivity to WX8 between sensitive and resistant cell lines,[4],approximately 16 fold
same,Total LC3 and the LC3-II/I ratio,[5],increased
same,p62 level,[5],p62 accumulation
same,LAMP2 level increase,[1]; [10],about 3 fold
same,p62 level increase,[1]; [10],about 3 fold
same,time course of LC3 and p62 protein levels,[1]; [10],peaked on day 2
same,total LC3 protein accumulation above initial levels,[1]; [10],5 fold
same,reduction of tumor growth,[2]; daily intraperitoneal,22%
same,Ki-67 positive tumor cells,[2]; [11],about 75%
same,reduction of cell survival,[6]; control siRNA-transfected cells,20%
same,reduction of cell survival,[6]; highest levels of p38MAPK depletion,65%
same,IC50,[7],2700 nM
same,IC50,[8],200 nM
same,day at which active Cathepsin D reappeared,[9],3 days
same,effect on proliferation (cell divisions per day) over time,[3],reduced proliferation for up to two days
